pIC50: −log10 of the molar value. Activity calls are given as the source filed them. The rule behind the calls is not given here.
Key:
Bcap37 [1] = assay: Growth inhibition of human Bcap37 cells at 10 uM after 72 hrs by MTT assay relative to control; format: functional; conditions: for inhibition of growth at 10 µM: Homo sapiens, Bcap37, 72 h, read-out: GI
In short: (§1)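 Cells in RPMI 1640 with 10% heat-inactivated FBS, 37 °C, 5% CO2. Seeded at 2 × 10³ cells per well. Compounds dissolved in DMSO, diluted in medium, tested at 1–100 μM for 72 h; 0.1% DMSO control. MTT read-out, absorbance at 595 nm. Mean ± SD of triplicate experiments. IC50 taken from the dose–response curve.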

Bcap37 [2] = assay: Growth inhibition of human Bcap37 cells at 1 uM after 72 hrs by MTT assay relative to control; format: functional; conditions: for inhibition of growth at 1 µM: Homo sapiens, Bcap37, 72 h, read-out: GI; in short: as §1
PC-3 [3] = assay: Growth inhibition of human PC3 cells at 1 uM after 72 hrs by MTT assay relative to control; format: functional; conditions: for inhibition of growth at 1 µM: Homo sapiens, PC-3, 72 h, read-out: GI; in short: as §1
PC-3 [4] = assay: Growth inhibition of human PC3 cells at 10 uM after 72 hrs by MTT assay relative to control; format: functional; conditions: for inhibition of growth at 10 µM: Homo sapiens, PC-3, 72 h, read-out: GI; in short: as §1
BGC-823 [5] = assay: Growth inhibition of human BGC823 cells at 10 uM after 72 hrs by MTT assay relative to control; format: functional; conditions: BGC-823, 72 h, read-out: GI; in short: as §1
BGC-823 [6] = assay: Growth inhibition of human BGC823 cells at 1 uM after 72 hrs by MTT assay relative to control; format: functional; conditions: BGC-823, 72 h, read-out: GI; in short: as §1
[7] = biological target: T1, Mitogen-activated protein kinase; ERK1/ERK2 (Homo sapiens) (UniProt P27361+P28482); assay: Inhibition of EGF-induced ERK1/2 phosphorylation in human PC3 cells at 10 uM incubated for 60 mins prior to EGF-treatment measured after 10 mins by Western blotting analysis; format: cell-based; conditions: PC-3
T1 sequence (P27361 whole entry, looked up): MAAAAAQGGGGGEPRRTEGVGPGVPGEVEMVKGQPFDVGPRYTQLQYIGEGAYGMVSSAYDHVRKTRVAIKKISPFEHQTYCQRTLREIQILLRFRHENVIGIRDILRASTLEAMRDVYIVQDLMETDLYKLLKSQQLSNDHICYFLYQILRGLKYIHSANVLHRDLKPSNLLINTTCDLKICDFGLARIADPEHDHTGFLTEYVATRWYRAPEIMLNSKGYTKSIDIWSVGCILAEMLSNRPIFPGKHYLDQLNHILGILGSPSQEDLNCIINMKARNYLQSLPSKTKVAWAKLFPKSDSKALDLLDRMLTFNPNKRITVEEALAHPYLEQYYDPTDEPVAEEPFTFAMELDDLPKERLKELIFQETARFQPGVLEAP
T1 sequence (P28482 whole entry, looked up): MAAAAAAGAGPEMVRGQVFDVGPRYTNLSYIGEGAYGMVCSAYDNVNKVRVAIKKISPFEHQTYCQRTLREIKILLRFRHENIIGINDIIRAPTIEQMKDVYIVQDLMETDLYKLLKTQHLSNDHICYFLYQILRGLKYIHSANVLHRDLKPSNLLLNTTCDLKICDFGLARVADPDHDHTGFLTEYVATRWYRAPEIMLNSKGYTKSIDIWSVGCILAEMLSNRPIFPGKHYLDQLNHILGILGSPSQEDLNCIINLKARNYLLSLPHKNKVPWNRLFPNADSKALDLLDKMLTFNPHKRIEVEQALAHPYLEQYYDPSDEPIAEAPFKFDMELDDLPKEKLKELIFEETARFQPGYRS
In short: (§2)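 PC3 cells grown 36–48 h in RPMI 1640 with 10% FBS at 37 °C, then serum-starved 24 h. Treated with compound for 60 min, then EGF 10 ng/mL for 10 min; quenched on ice. Cells washed with cold PBS and lysed in NP-40/SDS buffer with Na3VO4 and NaF. Run on 10% SDS-PAGE, PVDF blot probed for pERK1/2 with actin as loading control, ECL detection.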

[8] = biological target: T1, Mitogen-activated protein kinase; ERK1/ERK2 (Homo sapiens); assay: Inhibition of EGF-induced ERK1/2 phosphorylation in human PC3 cells at 5.12 uM incubated for 60 mins prior to EGF-treatment measured after 10 mins by Western blotting analysis; format: cell-based; conditions: PC-3; in short: as §2
[9] = biological target: T1, Mitogen-activated protein kinase; ERK1/ERK2 (Homo sapiens); assay: Inhibition of EGF-induced ERK1/2 phosphorylation in human PC3 cells at 1.28 uM incubated for 60 mins prior to EGF-treatment measured after 10 mins by Western blotting analysis; format: cell-based; conditions: PC-3; in short: as §2
Bcap37 [10] = assay: Growth inhibition of human Bcap37 cells after 72 hrs by MTT assay; format: functional, cell-based; conditions: Bcap37, 72 h; in short: as §1
BGC-823 [11] = assay: Growth inhibition of human BGC823 cells after 72 hrs by MTT assay; format: functional, cell-based; conditions: BGC-823, 72 h; in short: as §1
PC-3 [12] = assay: Growth inhibition of human PC3 cells after 72 hrs by MTT assay; format: functional, cell-based; conditions: PC-3, 72 h; in short: as §1

Row | inhibition [7] | Structure (SMILES) | inhibition of growth at 10 µM (Bcap37 [1]) | inhibition of growth at 1 µM (Bcap37 [2]) | inhibition of growth at 1 µM (PC-3 [3]) | inhibition of growth at 10 µM (PC-3 [4]) | inhibition of growth at 10 µM (BGC-823 [5]) | inhibition of growth at 1 µM (BGC-823 [6]) | other results
1 | – | COc1cc2ncnc(Nc3ccc(Br)cc3Cl)c2c(OC)c1OC | 18.6% | 8.7% | -8.4% | 49.7% | – | – | –
2 | Active | COc1cc2ncnc(Nc3ccc(C)cc3)c2c(OC)c1OC | 11.1% | 7.3% | 23.8% | 45.6% | 19.3% | 1.2% | inhibition [8]: Active
3 | – | COc1cc2ncnc(Nc3cccc(Cl)c3)c2c(OC)c1OC.Cl | 17.5% | 11% | – | – | 23.9% | 5.9% | growth inhibition (GI) (PC-3 [3]): 16.9%; growth inhibition (GI) (PC-3 [4]): 28.8%
4 | – | COc1cc2ncnc(NCCc3cccc(F)c3)c2c(OC)c1OC | 45.8% | 2.1% | 35.6% | 61.7% | 58.9% | 40.8% | –
5 | – | COc1cc2ncnc(Nc3c(F)cc(F)cc3Br)c2c(OC)c1OC | 2.2% | 4.3% | 8.1% | 43% | 68.4% | 38.5% | –
6 | Active | COc1cc2ncnc(Nc3cccc(C(F)(F)F)c3)c2c(OC)c1OC | 23.5% | 21% | 14.9% | 46.6% | 24.3% | 1% | inhibition [9]: Active
7 | Active | COc1cc2ncnc(Nc3ccccc3F)c2c(OC)c1OC | – | – | 0.9% | 24% | – | – | –
8 | – | COc1cc2ncnc(Nc3cc(F)ccc3Br)c2c(OC)c1OC | 18.9% | 10.5% | 12.8% | 34.7% | 60.7% | 12.4% | –
9 | – | COc1cc2ncnc(Nc3cccc(F)c3)c2c(OC)c1OC [listing 1 of 2 here] | – | – | – | 21.5% | – | – | growth inhibition (GI) (PC-3 [3]): 14.7%
10 | Active | COc1cc2ncnc(Nc3ccc(Br)cc3)c2c(OC)c1OC | 26.1% | 10.4% | 1% | 22.2% | 32.6% | 13.8% | –
11 | Active | COc1cc2ncnc(Nc3cccc(Cl)c3)c2c(OC)c1OC [listing 1 of 2 here] | – | – | – | – | – | – | –
12 | – | COc1cc2ncnc(Nc3cccc([N+](=O)[O-])c3)c2c(OC)c1OC | 50% | 31.6% | 14.5% | 26.4% | 16.3% | 9% | –
13 | – | COc1cc2ncnc(Nc3cc(C(F)(F)F)ccc3Br)c2c(OC)c1OC | – | – | -3.9% | 25.3% | 23.2% | 2.1% | –
14 | – | COc1cc2ncnc(Nc3cccc(F)c3)c2c(OC)c1OC.Cl | 13.5% | 7% | 14.9% | – | – | – | growth inhibition (GI) (PC-3 [4]): 38.9%
15 | – | COc1cc2ncnc(Nc3c(C)cc(C)cc3Br)c2c(OC)c1OC | – | – | 9.7% | 19.8% | 11.4% | 0.6% | –
16 | Active | COc1cc2ncnc(Nc3ccc(F)cc3)c2c(OC)c1OC | 10.8% | 7.8% | 3.1% | 9.1% | – | – | inhibition [8]: Active
17 | – | COc1cc2ncnc(Nc3ccccc3[N+](=O)[O-])c2c(OC)c1OC | 15.4% | -8.3% | 11.3% | 25.5% | – | – | –
18 | – | COc1cc2ncnc(Nc3cc(I)ccc3C(=O)O)c2c(OC)c1OC | 20.7% | 19.4% | 14.1% | 22.6% | 51.9% | 42.2% | –
19 | Active | COc1cc2ncnc(Nc3cccc(F)c3)c2c(OC)c1OC [listing 2 of 2 here] | – | – | – | – | – | – | inhibition [8]: Active
20 | – | COc1cc2ncnc(Nc3cccc(Cl)c3)c2c(OC)c1OC [listing 2 of 2 here] | – | – | – | – | – | – | growth inhibition (GI) (Bcap37 [1]): 28.8%; growth inhibition (GI) (Bcap37 [2]): 14.1%; growth inhibition (GI) (PC-3 [3]): -4.5%; growth inhibition (GI) (PC-3 [4]): 11.9%
21 | – | COc1cc2ncnc(Nc3ccc(Cl)cc3)c2c(OC)c1OC | 26.4% | 22.2% | 6.3% | 31.3% | 43% | 15.5% | –
22 | Active | COc1cc2ncnc(Nc3ccc(O)cc3)c2c(OC)c1OC | 3.3% | -7.5% | 9.3% | 24.6% | – | – | –
23 | – | COc1cc2ncnc(Nc3cccc(Br)c3)c2cc1OC | 43.4% | 19.8% | 21.5% | 62.8% | 32.6% | 9.3% | pIC50 (Bcap37 [10]): 4.80; pIC50 (BGC-823 [11]): 4.84; pIC50 (PC-3 [12]): 5.08
24 | – | COc1cc2ncnc(Nc3cccc(C(F)(F)F)c3F)c2c(OC)c1OC | 69.3% | 11.3% | 9.2% | 42.7% | 41.9% | 3.9% | –
25 | – | COc1cc2ncnc(Nc3ccc([N+](=O)[O-])cc3)c2c(OC)c1OC | -16.3% | -12% | 7.9% | 24.9% | – | – | –
26 | Active | COc1cc2ncnc(Nc3ccc(C(F)(F)F)cc3)c2c(OC)c1OC | 32.3% | 8.6% | 7.4% | 29% | 17.4% | 2.4% | inhibition [9]: Active
27 | – | COc1cc(Nc2ncnc3cc(OC)c(OC)c(OC)c23)c(C(=O)O)cc1OC | 53.7% | 40.9% | 12.5% | 40.4% | 34.3% | 13.2% | –
28 | Active | COc1cc2ncnc(Nc3cc(C(F)(F)F)ccc3F)c2c(OC)c1OC | 27.6% | 14.4% | 7.6% | 29.2% | – | – | –
